pEC50: −log10 of the molar value.
Experiments:
[1] = molecular target: TgACTI (T. gondii actin) (Toxoplasma gondii, UniProt P53476); assay: Ninety-degree light scattering of TgACTI polymerization; assay type: biochemical; conditions: 5 μM TgACTI in F-buffer, compounds at 0.25, 1 or 2 μM, 9000 s
Procedure, shortened: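 Baculovirus-expressed N-His TgACTI was Ni-NTA purified, dialysed into G buffer (pH 8.0, 0.2 mM ATP) and spun at 100000g to remove aggregates. It was held at 5 μM in G buffer at 21 °C, with ex/em 310 nm. After a steady baseline, 10× F buffer (500 mM KCl, 20 mM MgCl2, 10 mM ATP) went in at 1/10 volume with compound or DMSO control. Scatter counted for 9000 s.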

[2] = system: T. gondii; assay: Inhibition of T. gondii proliferation; assay type: cell-based, Toxoplasma gondii; conditions: T. gondii growth on HFF monolayers
Procedure, shortened: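 β-gal-expressing parasites preincubated 30 min with compound dilutions in DMEM/10% FBS/gentamicin with 0.2% DMSO, then seeded at 500/well onto confluent HFF. Compound kept continuously or washed out after 2 or 48 h. After 72 h at 37 °C, 5% CO2, cells lysed and given chlorophenol red-β-D-galactopyranoside substrate. A570 normalised to untreated. EC50 from variable-slope log(inhibitor)–response fits, three experiments (n = 4 replicates).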

[3] = system: human cells; conditions: read-out: EC50, growth inhibition of human cells; cited from earlier work

Sequence of TgACTI (T. gondii actin) (P53476 whole entry): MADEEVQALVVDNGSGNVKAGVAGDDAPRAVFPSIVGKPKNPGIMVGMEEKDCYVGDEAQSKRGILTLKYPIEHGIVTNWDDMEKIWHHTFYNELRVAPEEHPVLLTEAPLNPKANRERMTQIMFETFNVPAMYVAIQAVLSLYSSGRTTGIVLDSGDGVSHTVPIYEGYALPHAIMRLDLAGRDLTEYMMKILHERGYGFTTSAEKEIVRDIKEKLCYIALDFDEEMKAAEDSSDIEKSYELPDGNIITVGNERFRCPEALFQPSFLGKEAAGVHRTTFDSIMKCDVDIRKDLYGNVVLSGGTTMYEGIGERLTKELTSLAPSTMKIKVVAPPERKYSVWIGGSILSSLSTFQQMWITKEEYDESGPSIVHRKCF

| SMILES | TgACTI polymerization (light scattering) [1] | activity against the parasite (in words) [2] | pEC50 [3] |
| --- | --- | --- | --- |
| CO[C@@H]1C(=O)O[C@H](C)[C@H](C)/C=C(\C)C[C@H](C)C(=O)N[C@@H](C)C(=O)N(C)[C@H](Cc2c[nH]c3ccccc23)C(=O)N[C@H]1c1ccccc1 [2a, synthetic chondramide A] | promote actin polymerization |  |  |
| CO[C@@H]1C(=O)O[C@H](C)[C@H](C)/C=C(\C)C[C@H](C)C(=O)N[C@@H](C)C(=O)N(C)[C@H](Cc2c[nH]c3ccccc23)C(=O)N[C@H]1c1ccc(C(N)=O)cc1 [2k] |  | eliminated activity against the parasite | ~5.85 |
| C/C1=C\[C@H](C)C[C@H](C)OC(=O)C[C@H](c2ccc(O)cc2)NC(=O)[C@@H](Cc2c(Br)[nH]c3ccccc23)N(C)C(=O)[C@H](C)NC(=O)[C@@H](C)C1 [compound 1, Jasplakinolide, reference compound] | promote actin polymerization |  |  |
| CO[C@@H]1C(=O)O[C@H](C)[C@H](C)/C=C(\C)C[C@H](C)C(=O)N[C@@H](C)C(=O)N(C)[C@H](Cc2c[nH]c3ccccc23)C(=O)N[C@H]1c1ccc(O)cc1 [compound 2, chondramide A] | promote actin polymerization |  |  |

From paper PMC3787807 (Journal of Natural Products, 2013)
